From ChEMBL document CHEMBL4177758, “Rational Drug Design of Topically Administered Caspase 1 Inhibitors for the Treatment of Inflammatory Acne” (J Med Chem, 2018)
Converted amounts (≈) assume the structure as drawn. The source made the active and inactive calls. No cut-off for these calls is given here.

Key:
[1] = Aqueous solubility of the compound in pH 7.4 buffered water after 24 hrs; assay type: physicochemical
How it was run: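 Semi-thermodynamic protocol: a mixture made from a 10 mM DMSO stock is diluted into pH 7.4 buffered water and stirred 24 h before the concentration is measured.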

[2] = Phototoxicity in NHEK assessed as decrease in cell viability after 24 hrs in presence of UV light by neutral red uptake assay; conditions: human
How it was run: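 Keratinocyte neutral red uptake assay adapted from the OECD 432 3T3 NRU test. Cells are irradiated with a simulated daily UV dose of 6 J/cm², and viability is read after 24 h exposure to compound.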

Caspase-1 [3] = biological target: T1, Caspase-1 (Homo sapiens, UniProt P29466); assay: Inhibition of caspase-1 in human THP1 cells assessed as decrease in LPS-induced IL-1beta secretion after overnight incubation by sandwich immunoassay; assay type: cell-based
T1 sequence (P29466 whole entry): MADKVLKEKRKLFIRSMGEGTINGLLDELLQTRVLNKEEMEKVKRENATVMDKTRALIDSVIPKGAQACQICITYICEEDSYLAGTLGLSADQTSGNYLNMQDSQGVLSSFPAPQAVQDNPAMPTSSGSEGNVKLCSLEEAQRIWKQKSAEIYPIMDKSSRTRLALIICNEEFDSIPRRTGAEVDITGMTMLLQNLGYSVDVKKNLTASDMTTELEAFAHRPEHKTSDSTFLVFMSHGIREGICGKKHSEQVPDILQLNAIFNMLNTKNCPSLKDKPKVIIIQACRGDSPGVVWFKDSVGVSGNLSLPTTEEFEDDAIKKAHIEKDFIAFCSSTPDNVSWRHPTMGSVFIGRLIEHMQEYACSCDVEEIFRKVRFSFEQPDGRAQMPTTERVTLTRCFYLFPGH

[4] = Intrinsic clearance in human epidermal keratinocyte S9 fraction assessed per mg of protein; assay type: ADME
[5] = Chemical stability in 96% ethanol assessed as parent compound recovery at 23 degC after 84 days; assay type: physicochemical; conditions: read-out: Drug recovery
How it was run: (§1)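 Compounds bearing the aspartyl aldehyde warhead are held in 96% ethanol at 23 °C and assayed as percent of parent compound recovered. Readings taken after 4 weeks are projected to 12 weeks with best-fit kinetic-order equations. Tautomers and potential stereoisomers are counted as parent.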

[6] = Lipophilicity, log D of the compound at pH 6.5 by chromatographic method; assay type: physicochemical; conditions: buffer
How it was run: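 Chromatographic lipophilicity at pH 6.5, converted to ChromLogD = CHI × 0.0857 − 2.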

[7] = Solubility of the compound in PG/EtOH solution; assay type: physicochemical
Caspase-1 [8] = biological target: T1, Caspase-1; assay: Inhibition of human recombinant caspase-1 using AC-WEHD-AMC as substrate at 20 times Km after 20 mins by fluorescence assay
How it was run: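 Human recombinant caspase-1 in pH 7.4 HEPES buffer (100 mM NaCl, 0.1% CHAPS, 1 mM EDTA, 10% glycerol, 10 mM DTT) with Ac-WEHD-AMC at 200 μM final. Compounds tested at 10 000–0.04 nM in 1% DMSO. Enzyme level is set to convert under 20% of substrate in 20 min at room temperature. Free AMC read at ex 340/em 450 nm; IC50 from a four-parameter logistic fit.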

Caspase-1 [9] = biological target: T1, Caspase-1; assay: Inhibition of human recombinant caspase-1 using AC-WEHD-AMC as substrate at Km after 20 mins by fluorescence assay
Caspase-1 (Homo sapiens) [10] = biological target: T2, Caspase-1 (Homo sapiens) (UniProt P29466); assay: Pseudoirreversible inhibition of human recombinant caspase-1 using AC-WEHD-AMC as substrate at 10 times IC50 preincubated for 1 hr followed by 100 fold dilution with substrate measured for 2 hrs by fluorescence assay
T2 sequence (whole entry): T1 sequence (P29466 whole entry)
How it was run: (§2)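 Jump dilution using the caspase-1 assay reagents. A 100X enzyme solution is preincubated 1 h with inhibitor at its IC90 (1% DMSO), then diluted 100-fold into Ac-WEHD-AMC at Km. AMC formation is recorded continuously for 2 h. The progress-curve slope is normalized to the DMSO control: about 90% indicates reversible, about 10% pseudo-irreversible.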

Caspase-1 (Homo sapiens) [11] = biological target: T2, Caspase-1 (Homo sapiens); assay: Reversible inhibition of human recombinant caspase-1 using AC-WEHD-AMC as substrate at 10 times IC50 preincubated for 1 hr followed by 100 fold dilution with substrate measured for 2 hrs by fluorescence assay; how it was run: as §2
[12] = Chemical stability in 96% ethanol assessed as parent compound recovery at 23 degC after 3 months; assay type: physicochemical; conditions: read-out: Drug recovery; how it was run: as §1
[13] = Intrinsic clearance in NHEK cells assessed per 10^6 cells; assay type: ADME, cell-based; conditions: human

| Compound | solubility at 24 h [1] [µM] | IC50 (Caspase-1 [3]) [nM] | chromatographic logD [6] | IC50 (Caspase-1 [8]) [nM] | IC50 (Caspase-1 [9]; read-out: pIC50 (converted)) [nM] | also measured |
| --- | --- | --- | --- | --- | --- | --- |
| Cc1cc(Nc2ccc3ccccc3c2)ccc1C(=O)Nc1cn(C(C)C)c(=O)n(C2(C(=O)N[C@H]3CC(=O)OC(O)C3)CC2)c1=O (some centres undefined) | 63 (≈ 39.4 µg/mL) | 360 | 3.4 |  |  | Activity [2]: Non-Toxic; CL [4]: 3.5 uL/min/mg protein; remaining at 2016 h [5]: 88% |
| CC(C(=O)N[C@H]1CC(=O)OC1O)n1c(=O)c(NC(=O)c2ccc(Nc3cnc4ccccc4n3)cc2)cn(C)c1=O (some centres undefined) | 96 (≈ 53.7 µg/mL) | 48 | 1.9 | 31.6 |  | solubility [7]: 890 µM (≈ 498 µg/mL); IC50 (Caspase-1 [9]; read-out: IC50): 5.6 nM |
| CC(C)N(NC(=O)c1ccc2ccccc2c1)C(=O)C1CCCC[C@H]1C(=O)N[C@H]1CC(=O)OC1O (some centres undefined) |  |  |  | 1580 to 10000 | 251 to 10000 |  |
| O=C1C[C@H](NC(=O)[C@@H]2CC[C@@H]3CCCC[C@H](NC(=O)c4nccc5ccccc45)C(=O)N32)C(O)O1 (some centres undefined) |  |  |  |  |  | pseudo-irreversible inhibition (qualitative call) (Caspase-1 (Homo sapiens) [10]): Active |
| O=C1C[C@H](NC(=O)[C@@H]2C[C@@H]3CN2C(=O)[C@@H](NC(=O)c2ccc4ccccc4c2)CCCCO3)C(O)O1 (some centres undefined) |  |  |  | > 10000 | 5010 |  |
| CC(C)n1cc(NC(=O)c2ccc(Nc3cnc4ccccc4n3)cc2)c(=O)n(C2(C(=O)N[C@H]3CC(=O)OC3O)CC2)c1=O (some centres undefined) | 87 (≈ 52.2 µg/mL) | 27 | 2.4 |  |  | solubility [7]: 25000 µM (≈ 15000 µg/mL); IC50 (Caspase-1 [9]; read-out: IC50): 4.7 nM |
| Cc1cnc(Nc2ccc(C(=O)Nc3cn(C)c(=O)n(C(C)C(=O)N[C@H]4CC(=O)OC4O)c3=O)cc2)cn1 (some centres undefined) |  |  |  |  | 39.8 |  |
| C[C@@H](C(=O)N[C@H]1CC(=O)O[C@@H]1O)N1C(=O)CCC(NC(=O)c2ccc3ccccc3c2)C1=O (some centres undefined) |  |  |  |  |  | pseudo-irreversible inhibition (qualitative call) (Caspase-1 (Homo sapiens) [10]): Active |
| CC(C)N(NC(=O)c1cccc(Oc2ccccc2)c1)C(=O)[C@@H]1CCCC[C@H]1C(=O)N[C@H]1CC(=O)OC1O (some centres undefined) |  |  |  |  |  | reversible inhibition call (jump dilution) (Caspase-1 (Homo sapiens) [11]): Active |
| CC(C)[C@H](NC(=O)[C@H](Cc1ccc(O)cc1)NC(=O)OCc1ccccc1)C(=O)N[C@@H](C)C(=O)N[C@@H](CC(=O)O)C(=O)CF |  |  |  |  |  | pseudo-irreversible inhibition (qualitative call) (Caspase-1 (Homo sapiens) [10]): Active |
| C[C@@H](C(=O)N[C@H]1CC(=O)OC1O)N1C(=O)CCC(NC(=O)c2ccc3ccccc3c2)C1=O (some centres undefined) |  |  |  | 1260 to 10000 | 1000 to 10000 |  |
| CC(C(=O)N[C@H]1CC(=O)OC1O)n1c(=O)c(NC(=O)c2ccc3ccccc3c2)cn(C)c1=O (some centres undefined) |  |  |  | 7940 | 501 | reversible inhibition call (jump dilution) (Caspase-1 (Homo sapiens) [11]): Active |
| CC(C)[C@H](NC(=O)c1ccc2ccccc2c1)c1ccc(C(=O)N[C@H]2CC(=O)OC2O)cn1 (some centres undefined) |  |  |  | > 10000 | 1260 |  |
| CC(C)N(NC(=O)c1ccc2ccccc2c1)C(=O)[C@@H]1CCCC[C@H]1C(=O)N[C@H]1CC(=O)OC1O (some centres undefined) |  |  |  |  |  | reversible inhibition call (jump dilution) (Caspase-1 (Homo sapiens) [11]): Active |
| C[C@@H](C(=O)N[C@H]1CC(=O)OC1O)N1C(=O)C[C@H](NC(=O)c2ccc3ccccc3c2)C1=O (some centres undefined) |  |  |  |  |  | pseudo-irreversible inhibition (qualitative call) (Caspase-1 (Homo sapiens) [10]): Active |
| CC(C)n1cc(NC(=O)c2ccc(Nc3cnc4ccccc4n3)cc2)c(=O)n(CC(=O)N[C@H]2CC(=O)OC2O)c1=O (some centres undefined) | 8.3 (≈ 4.76 µg/mL) | 53 | 2.3 |  |  | solubility [7]: 5200 µM (≈ 2980 µg/mL); IC50 (Caspase-1 [9]; read-out: IC50): 3 nM |
| CC(C)N(NC(=O)c1nccc2ccccc12)C(=O)[C@@H]1CCCC[C@H]1C(=O)N[C@H]1CC(=O)OC1O (some centres undefined) |  |  |  |  |  | reversible inhibition call (jump dilution) (Caspase-1 (Homo sapiens) [11]): Active |
| CC(C)N(NC(=O)c1ccc2ccccc2c1)C(=O)C1CNC[C@H]1C(=O)N[C@H]1CC(=O)OC1O (some centres undefined) |  |  |  | 1580 to 10000 | 251 to 10000 |  |

Further lines, with some results ahead:

| solubility at 24 h [1] [µM] | IC50 (Caspase-1 [3]) [nM] | chromatographic logD [6] | IC50 (Caspase-1 [8]) [nM] | IC50 (Caspase-1 [9]; read-out: pIC50 (converted)) [nM] | Compound | also measured |
| --- | --- | --- | --- | --- | --- | --- |
|  |  |  | 1580 to 10000 | 251 to 10000 | CC(C)N(NC(=O)c1ccc2ccccc2c1)C(=O)C1CCC[C@H]1C(=O)N[C@H]1CC(=O)OC1O (some centres undefined) |  |
| 52 (≈ 29.7 µg/mL) | 140 | 3.2 |  |  | CC(C)n1cc(NC(=O)c2ccc(Nc3ccc4ccccc4c3)cc2)c(=O)n(CC(=O)N[C@H]2CC(=O)OC2O)c1=O (some centres undefined) | solubility [7]: 36000 µM (≈ 20600 µg/mL); Activity [2]: Toxic; remaining at 2191.5 h [12]: 82%; CL [4]: < 0.82 uL/min/mg protein; IC50 (Caspase-1 [9]; read-out: IC50): 21 nM |
|  |  |  | 1260 to 10000 | 1000 to 10000 | C[C@@H](C(=O)N[C@H]1CC(=O)OC1O)N1C(=O)NC(NC(=O)c2ccc3ccccc3c2)C1=O (some centres undefined) |  |
| 42 (≈ 26.4 µg/mL) | 210 | 3.8 |  |  | CCC(C(=O)N[C@H]1CC(=O)OC(O)C1)n1c(=O)c(NC(=O)c2ccc(Nc3ccc4ccccc4c3)cc2C)cn(C(C)C)c1=O (some centres undefined) | CL [13]: 13 uL/min/10^6 cells; remaining at 2191.5 h [12]: 84%; CL [4]: 2.9 uL/min/mg protein |
| 66 (≈ 39.4 µg/mL) | 23 | 3.5 |  |  | CC(C)n1cc(NC(=O)c2ccc(Nc3ccc4ccccc4c3)cc2)c(=O)n(C2(C(=O)N[C@H]3CC(=O)OC3O)CC2)c1=O (some centres undefined) | solubility [7]: 31000 µM (≈ 18500 µg/mL); CL [13]: 2.1 uL/min/10^6 cells; remaining at 2191.5 h [12]: 99%; CL [4]: < 0.82 uL/min/mg protein |
|  |  |  | 100 | 15.8 | CC(C)[C@H](NC(=O)c1ccc2ccccc2c1)C(=O)N1C2CCC(O)(CC2)C1C(=O)N[C@H]1CC(=O)OC1O (some centres undefined) |  |
| 86 (≈ 50.5 µg/mL) | 50 | 2.4 |  |  | CC(C)n1cc(NC(=O)c2ccc(Nc3cnc4ccccc4n3)cc2)c(=O)n(C(C)C(=O)N[C@H]2CC(=O)OC2O)c1=O (some centres undefined) | solubility [7]: 11000 µM (≈ 6460 µg/mL); IC50 (Caspase-1 [9]; read-out: IC50): 5.6 nM |
| 2 (≈ 1.23 µg/mL) | 200 | 4.5 |  |  | CCC(C(=O)N[C@H]1CC(=O)OC1O)n1c(=O)c(NC(=O)c2ncc(Nc3ccc4ccccc4c3)cc2C)cn(C(C)C)c1=O (some centres undefined) | solubility [7]: 49000 µM (≈ 30100 µg/mL); Activity [2]: Toxic; CL [13]: 7.7 uL/min/10^6 cells; remaining at 2191.5 h [12]: 100%; CL [4]: 2 uL/min/mg protein |
| 72 (≈ 42.2 µg/mL) | 66 | 3.5 |  |  | Cc1cc(Nc2ccc3ccccc3c2)ccc1C(=O)Nc1cn(C(C)C)c(=O)n(CC(=O)N[C@H]2CC(=O)OC2O)c1=O (some centres undefined) | solubility [7]: 51000 µM (≈ 29900 µg/mL); CL [13]: 3.9 uL/min/10^6 cells; remaining at 2191.5 h [12]: 85% |
|  | 76 | 4 |  |  | CCC(C(=O)N[C@H]1CC(=O)OC1O)n1c(=O)c(NC(=O)c2ccc(Nc3ccc4ccccc4c3)cc2C)cn(C(C)C)c1=O (some centres undefined) | remaining at 2191.5 h [12]: 72% |
|  |  |  | 1260 to 10000 | 1000 to 10000 | C[C@@H](C(=O)N[C@H]1CC(=O)OC1O)N1C(=O)CC(NC(=O)c2ccc3ccccc3c2)C1=O (some centres undefined) |  |
